Reference: ChEMBL document CHEMBL4808168, “The Discovery of Two Novel Classes of 5,5-Bicyclic Nucleoside-Derived PRMT5 Inhibitors for the Treatment of Cancer” (J Med Chem, 2021)
≈ marks a conversion by molar mass, not a printed value.

Tests used:
[1] = MRT in rat; format: ADME; conditions: in vivo
[2] = Solubility of the compound in […] at pH 2 at 200 uM incubated for 24 hrs by UV-vis detection based HPLC analysis; format: physicochemical
Procedure, shortened: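 10 mM DMSO stock added to 10 mM potassium phosphate buffer at pH 2 or pH 7, or FaSSIF pH 6.5, to 200 μM total; 24 h equilibration, filtration, then reverse-phase HPLC with UV–vis detection.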

[3] = Plasma clearance in rat; format: ADME
[4] = biological target: Protein arginine N-methyltransferase 5 (Homo sapiens, UniProt O14744); test: Inhibition of PRMT5 (unknown origin) assessed as inhibition of symmetric dimethylation of arginine incubated for 3 days by fluorescence based cellular target engagement assay
Chain of Protein arginine N-methyltransferase 5 (O14744 whole entry): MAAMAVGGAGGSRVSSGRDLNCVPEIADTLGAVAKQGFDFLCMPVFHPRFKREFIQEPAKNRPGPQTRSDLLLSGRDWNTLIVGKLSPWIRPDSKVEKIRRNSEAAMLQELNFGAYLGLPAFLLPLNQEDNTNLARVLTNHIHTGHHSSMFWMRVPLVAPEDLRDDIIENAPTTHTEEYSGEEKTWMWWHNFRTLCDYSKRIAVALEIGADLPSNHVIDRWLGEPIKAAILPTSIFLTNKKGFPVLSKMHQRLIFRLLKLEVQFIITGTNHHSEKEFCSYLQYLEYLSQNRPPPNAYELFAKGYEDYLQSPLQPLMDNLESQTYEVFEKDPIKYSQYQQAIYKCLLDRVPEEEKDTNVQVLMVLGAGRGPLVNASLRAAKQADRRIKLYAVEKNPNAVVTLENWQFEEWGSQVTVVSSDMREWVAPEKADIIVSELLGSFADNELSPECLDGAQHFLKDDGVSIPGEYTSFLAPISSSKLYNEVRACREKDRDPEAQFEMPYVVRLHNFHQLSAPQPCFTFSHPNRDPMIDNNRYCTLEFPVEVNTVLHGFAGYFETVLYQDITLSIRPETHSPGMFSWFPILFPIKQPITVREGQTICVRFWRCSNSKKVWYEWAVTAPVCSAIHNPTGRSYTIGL
Procedure, shortened: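 MCF-7 cells (4000/well, collagen-coated plates) in EMEM with 0.01 mg/mL insulin and 10% FBS; 10-point 1:3 titration from 10,000 nM; 3 days at 37 °C/5% CO2; fixed, permeabilized, anti-SDMA antibody, then Alexa488 anti-rabbit IgG plus Hoechst; nuclear fluorescence by high-content imaging versus DMSO; EC50 by four-parameter robust fit.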

[5] = Solubility of the compound in FaSSIF at pH 7 at 200 uM incubated for 24 hrs by UV-vis detection based HPLC analysis; format: physicochemical
[6] = tested on: Z-138; test: Antiproliferative activity against human Z138 cells incubated for 10 days by cell titer-glo assay; format: functional, cell-based; conditions: Z-138, 240 h
[7] = Oral bioavailability in rat; format: ADME, organism-based; conditions: in vivo
[8] = Unbound volume of distribution in rat; format: ADME; conditions: in vivo
[9] = Unbound clearance in rat; format: ADME; conditions: in vivo

Row | SMILES | MRT [1] [h] | solubility at 24 h, 200 µM [2] [µM] | clearance [3] [mL/min/kg] | EC50 [4] [nM] | solubility at 24 h, 200 µM [5] [µM] | bioavailability [7] [%] | Vdu [8] [L/kg] | CL free [9] [mL/min/kg] | EC50 [6] [nM]
1 | Cc1cc2ccc(C[C@@H]3CC[C@@]4(O)[C@@H]3O[C@@H](n3ccc5c(N)ncnc53)[C@@H]4O)cc2nc1N | 0.8 | 151 (≈ 67.4 µg/mL) | 106 | 3.2 | 137 (≈ 61.2 µg/mL) |  | 24 | 523 | 0.77
2 | Nc1nc2cc(C[C@@H]3CC[C@@]4(O)[C@@H]3O[C@@H](n3ccc5c(N)ncnc53)[C@@H]4O)c(F)cc2cc1F | 1.6 | 156 (≈ 73.1 µg/mL) | 40 | 2.8 | 110 (≈ 51.5 µg/mL) | 30 | 80 | 844 | 20
3 | Nc1nc2cc(O[C@@H]3CC[C@@]4(O)[C@@H]3O[C@@H](n3ccc5c(N)ncnc53)[C@@H]4O)ccc2cc1Br |  |  |  | > 10 |  |  |  |  | > 10
4 | Cc1ncnc2c1ccn2[C@@H]1O[C@@H]2[C@H](Cc3ccc4cc(F)c(N)nc4c3)CC[C@]2(O)[C@H]1O | 1 | 159 (≈ 71.5 µg/mL) | 32 | 14 | 118 (≈ 53 µg/mL) | 51 | 20 | 351 | 23
5 | Nc1nc2cc(C[C@@H]3CC[C@@]4(O)[C@@H]3O[C@@H](n3cc(F)c5c(N)ncnc53)[C@@H]4O)ccc2cc1F | 1 | 158 (≈ 74 µg/mL) | 60 | 4.6 | 114 (≈ 53.4 µg/mL) | 24 | 34 | 541 | 5.6
6 | Nc1nc2cc(C[C@@H]3CC[C@@]4(O)[C@@H]3C[C@@H](n3ccc5c(N)ncnc53)[C@@H]4O)ccc2cc1Br | 1.6 | 147 (≈ 74.9 µg/mL) | 15 | 2.9 | 20 (≈ 10.2 µg/mL) | 10 | 136 | 1559 | 6.9
7 | Cc1ncnc2c1ccn2[C@@H]1O[C@@H]2[C@@H](Cc3ccc4cc(Cl)c(N)nc4c3)CC[C@]2(O)[C@H]1O |  |  |  | 21 |  |  |  |  | 26
8 | Cc1ncnc2c1ccn2[C@@H]1O[C@@H]2[C@@H](Oc3ccc4cc(F)c(N)nc4c3)CC[C@]2(O)[C@H]1O | 1.5 | 152 (≈ 68.6 µg/mL) | 16 | 38 | 116 (≈ 52.4 µg/mL) |  | 30 | 345 | 172
9 | CNc1ncnc2c1ccn2[C@@H]1O[C@@H]2[C@H](Cc3ccc4cc(Br)c(N)nc4c3)CC[C@]2(O)[C@H]1O | 1 |  | 31 | 9.9 |  | 20 | 52 | 900 | 16
10 | Nc1nc2cc(O[C@H]3CC[C@@]4(O)[C@@H]3O[C@@H](n3ccc5cncnc53)[C@@H]4O)ccc2cc1Br |  |  |  | 32 |  |  |  |  | 20
11 | Cc1ncnc2c1ccn2[C@@H]1C[C@@H]2[C@@H](Cc3ccc4cc(F)c(N)nc4c3)CC[C@]2(O)[C@H]1O |  |  |  | 11 |  |  |  |  | 63
12 | Nc1nc2cc(C[C@@H]3CC[C@@]4(O)[C@@H]3O[C@@H](n3ccc5c(C6CC6)ncnc53)[C@@H]4O)ccc2cc1Br |  |  |  | 5.3 |  |  |  |  | 67
13 | Cc1ncnc2c1ccn2[C@@H]1O[C@@H]2[C@H](Cc3ccc4ccc(N)nc4c3)CC[C@]2(O)[C@H]1O | 1.7 | 181 (≈ 78.1 µg/mL) | 101 | 9.9 | 164 (≈ 70.8 µg/mL) |  | 68 | 648 | < 0.5

Stronger by EC50 [4], values ahead:

Row | MRT [1] [h] | solubility at 24 h, 200 µM [2] [µM] | clearance [3] [mL/min/kg] | EC50 [4] [nM] | solubility at 24 h, 200 µM [5] [µM] | bioavailability [7] [%] | Vdu [8] [L/kg] | CL free [9] [mL/min/kg] | SMILES | EC50 [6] [nM]
14 | 1.5 | 162 (≈ 82.8 µg/mL) | 25 | 1.3 | 35 (≈ 17.9 µg/mL) | 10 | 82 | 940 | Nc1nc2cc(C[C@@H]3CC[C@@]4(O)[C@@H]3O[C@@H](n3ccc5c(N)ncnc53)[C@@H]4O)ccc2cc1Br | 1.7
15 | 0.6 | 158 (≈ 71.5 µg/mL) | 49 | 0.9 | < 1 |  | 11 | 289 | Nc1nc2cc(O[C@H]3CC[C@@]4(O)[C@@H]3O[C@@H](n3ccc5c(N)ncnc53)[C@@H]4O)ccc2cc1F | 27
16 | 3.2 | 149 (≈ 68.9 µg/mL) | 9 | 1.5 | 123 (≈ 56.9 µg/mL) | 17 | 150 | 789 | Cc1nc(N)c2ccn([C@@H]3C[C@@H]4[C@H](Cc5ccc6cc(F)c(N)nc6c5)CC[C@]4(O)[C@H]3O)c2n1 | 4.1
17 | 2.1 | 171 (≈ 80.1 µg/mL) | 25 | 1.7 | 83 (≈ 38.9 µg/mL) | 29 | 54 | 430 | Nc1nc2cc(C[C@@H]3CC[C@@]4(O)[C@@H]3O[C@@H](n3ccc5c(N)ncnc53)[C@@H]4O)cc(F)c2cc1F | 5.6
18 | 1.3 | 164 (≈ 76.5 µg/mL) | 25 | 0.74 | 121 (≈ 56.4 µg/mL) | 19 | 29 | 1476 | Nc1nc2cc(C[C@@H]3CC[C@@]4(O)[C@@H]3C[C@@H](n3cc(F)c5c(N)ncnc53)[C@@H]4O)ccc2cc1F | 2.3
19 | 1.1 | 186 (≈ 94.9 µg/mL) | 27 | < 0.5 | 21 (≈ 10.7 µg/mL) | 46 | 148 | 2163 | Cc1ncnc2c1ccn2[C@@H]1O[C@@H]2[C@H](Cc3ccc4cc(Br)c(N)nc4c3)CC[C@]2(O)[C@H]1O | 1.4
20 | 1.7 | 184 (≈ 85.4 µg/mL) | 21 | 0.87 | 22 (≈ 10.2 µg/mL) | 64 | 83 | 424 | Cc1ncnc2c1ccn2[C@@H]1C[C@@H]2[C@H](Cc3ccc4cc(Cl)c(N)nc4c3)CC[C@]2(O)[C@H]1O | 2.2
21 | 1.8 | 128 (≈ 65.7 µg/mL) | 49 | 1.2 | < 1 | 10 | 28 | 349 | Nc1nc2cc(O[C@H]3CC[C@@]4(O)[C@@H]3O[C@@H](n3ccc5c(N)ncnc53)[C@@H]4O)ccc2cc1Br | 3.7
22 | 1.3 | 159 (≈ 74.2 µg/mL) | 46 | 1.2 | 60 (≈ 28 µg/mL) | 8 | 79 | 1045 | Nc1nc2cc(C[C@@H]3CC[C@@]4(O)[C@@H]3O[C@@H](n3ccc5c(N)ncnc53)[C@@H]4O)ccc2cc1Cl | 3.2
